The subject of one series is Hepatitis C virus. The series can be described thus: Inhibition of HCV replication in Huh7 cells after 48 hrs by luciferase assay. Type of series: functional, organism-based, Hepacivirus hominis. The note with it: Huh-7, 48 h. The method, boiled down: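 HCV subgenomic replicon cells carrying luciferase reporter; replicon inhibition read by luciferase after two-day incubation with compound; EC50 averaged from at least three independent experiments.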

Series [1] can be described thus: Cytotoxicity against Huh7 cells by XTT assay. It counts as cell-based. The following applies: human, huh-7. In a few lines: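 Cytotoxicity in the replicon-bearing cells measured by XTT tetrazolium assay per manufacturer's protocol; CC50 averaged from at least three independent experiments.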
On the technique in general: Tetrazolium dyes change colour on reduction, which living cells bring about.

Series [2] in a line: Antiviral index, ratio of CC50 for Huh7 cells to EC50 for HCV replication. It counts as functional, Huh-7. The method, boiled down:
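Antiviral index calculated as 50% toxic dose (XTT, replicon cells) divided by 50% effective dose (luciferase replicon read-out after two days); from at least three independent experiments.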

This note sets out measurements from ChEMBL document CHEMBL1137457, “5'-O-masked 2'-deoxyadenosine analogues as lead compounds for hepatitis C virus (HCV) therapeutic agents” (Bioorg Med Chem, 2007).

One may read the EC50 as the midpoint of the concentration-response curve. A high value points to a less potent agent. `O=C(OC[C@H]1O[C@@H](n2cnc3c(O)ncnc32)C[C@@H]1O)c1ccccc1`: the EC50 in the series on Hepatitis C virus was > 100 µM.
`CSc1ncnc2c1ncn2[C@H]1C[C@H](O)[C@@H](COC(=O)c2ccccc2)O1`: the EC50 in the series on Hepatitis C virus is > 100 µM.
One may read the CC50 as the concentration that lowers cell viability or growth by half. A lower CC50 goes with harm at low concentration. In turn, `Nc1ncnc2c1ncn2[C@H]1C[C@H](O)[C@@H](COC(=O)c2ccccc2)O1` had an EC50 in the series with Hepatitis C virus of 105 µM. For the same compound, in series [1], the CC50 was > 200 µM. Further, the “Ratio CC50/EC50” value in series [2] is >1.9.
In the series on Hepatitis C virus, `O[C@H]1C[C@H](n2cnc3c(Cl)ncnc32)O[C@@H]1COCc1ccccc1` yielded an EC50 of 17.7 µM. This compound showed a CC50 in series [1] of 178 µM. Moreover, the “Ratio CC50/EC50” value in series [2] is reported as 10.1.
For `CCCC(=O)OC[C@H]1O[C@@H](n2cnc3c(Cl)ncnc32)C[C@@H]1O`, in that order: 30.3 µM, > 200 µM and >6.6.
Regarding `OC[C@H]1O[C@@H](n2cnc3c(Cl)ncnc32)[C@H](O)[C@@H]1O`, in the series on Hepatitis C virus, the EC50 amounted to 31 µM. The CC50 in series [1] was > 200 µM. Moreover, the “Ratio CC50/EC50” value in series [2] is listed as >6.5.
The corresponding values for `O=C(OC[C@H]1O[C@@H](n2cnc3c(Cl)ncnc32)C[C@@H]1O)c1ccccc1` are 6.1 µM, 111 µM and 18.2.
As for `OCC(CO)CCn1cnc2c(Cl)ncnc21`, the EC50 in the series with Hepatitis C virus turned out to be 80.8 µM. Also, the CC50 in series [1] is > 200 µM. Further, the “Ratio CC50/EC50” value in series [2] was >2.5.
Compound `CC(C)(C)C(=O)OC[C@H]1O[C@@H](n2cnc3c(Cl)ncnc32)C[C@@H]1O` came in with an EC50 in the series with Hepatitis C virus of 28 µM. Also, the CC50 in series [1] came out at 177 µM. Besides, in series [2], the “Ratio CC50/EC50” value is listed as 6.3.
Consider `O=C(OC[C@@H]1C[C@@H](O)[C@H](n2cnc3c(Cl)ncnc32)O1)c1ccccc1`, for which, in the series with Hepatitis C virus, the EC50 is 38.1 µM. This compound also returned a CC50 in series [1] of 70.5 µM. The “Ratio CC50/EC50” value in series [2] is recorded as 1.9.
For the compound `COc1ccc(C(=O)OC[C@H]2O[C@@H](n3cnc4c(Cl)ncnc43)C[C@@H]2O)cc1`, the EC50 with Hepatitis C virus turned out to be 8.4 µM. The compound also registered a CC50 in series [1] of 76.4 µM. For the same compound, the “Ratio CC50/EC50” value in series [2] came out at 9.1.
Take `O=C(OCC(CO)CCn1cnc2c(Cl)ncnc21)c1ccccc1` (configuration not stated): the response with Hepatitis C virus was half-maximal at 13.3 µM (EC50). In addition, the midpoint of cytotoxicity in series [1], the CC50, lay at 108 µM. In series [2], the “Ratio CC50/EC50” value was determined as 8.1.
The compound `OC[C@@H]1C[C@@H](O)[C@H](n2cnc3c(Cl)ncnc32)O1` showed an EC50 with Hepatitis C virus of 64.1 µM. Further, the CC50 in series [1] is > 200 µM. The “Ratio CC50/EC50” value in series [2] is >3.1.
`C=CCOC[C@H]1O[C@@H](n2cnc3c(Cl)ncnc32)C[C@@H]1O` displayed an EC50 in the series on Hepatitis C virus of 24.5 µM. This compound also had a CC50 in series [1] of 140 µM. The “Ratio CC50/EC50” value in series [2] was 5.7.
The corresponding values for `NC(=O)c1ncn([C@@H]2O[C@H](CO)[C@@H](O)[C@H]2O)n1` [RIBAVIRIN] are 54.8 µM, > 200 µM and >3.7.
Consider `Cc1cc(C)c(C(=O)OC[C@H]2O[C@@H](n3cnc4c(Cl)ncnc43)C[C@@H]2O)c(C)c1`, for which the EC50 with Hepatitis C virus was > 50 µM. The same compound showed a CC50 in series [1] of 91 µM. The “Ratio CC50/EC50” value in series [2] is on record as <1.8.
For `O=C(OC[C@H]1C[C@@H](n2cnc3c(Cl)ncnc32)[C@@H]1CO)c1ccccc1`, the EC50 in the series on Hepatitis C virus stood at 6.4 µM. The CC50 in series [1] is 20 µM. In addition, the “Ratio CC50/EC50” value in series [2] came to 3.1.
For the compound `OC[C@H]1O[C@@H](n2cnc3c(Cl)ncnc32)C[C@@H]1O`, the EC50 in the series on Hepatitis C virus amounted to 47.2 µM. Moreover, it took 173 µM to reach half-maximal cytotoxicity in series [1] (CC50). In series [2], the “Ratio CC50/EC50” value stood at 3.7.
In the series on Hepatitis C virus, `OC[C@H]1C[C@@H](n2cnc3c(Cl)ncnc32)[C@@H]1CO` yielded an EC50 of 46.1 µM. For the same compound, the CC50 in series [1] is > 200 µM. The “Ratio CC50/EC50” value in series [2] amounted to 4.3.
On to `O=C(OC[C@H]1O[C@@H](n2cnc3c(Cl)ncnc32)[C@H](O)[C@@H]1O)c1ccccc1`, for which, in the series on Hepatitis C virus, a half-maximal response (EC50) required 41 µM. In series [1], this compound came in with a CC50 of 97.3 µM. Besides, the “Ratio CC50/EC50” value in series [2] is recorded as 2.4.
Turning to `CN(C)c1ncnc2c1ncn2[C@H]1C[C@H](O)[C@@H](COC(=O)c2ccccc2)O1`, the EC50 in the series with Hepatitis C virus was found to be 22.3 µM. Also, the CC50 in series [1] was > 200 µM. In series [2], the “Ratio CC50/EC50” value is given as >9.
In the case of `O=S(=O)(OC[C@H]1O[C@@H](n2cnc3c(Cl)ncnc32)C[C@@H]1O)c1ccccc1`, the midpoint of the response with Hepatitis C virus, the EC50, lay at 28.8 µM. This compound also displayed a CC50 in series [1] of 146 µM. For the same compound, in series [2], the “Ratio CC50/EC50” value is recorded as 5.1.
